PRMT1 inh – inhibitors of human PRMT1 | inhibition, % at 2.79 µM | AID 652257 | actives 1.3% (n = 370,000) | recombinant PRMT1, activity-based probe fluorescence polarization | Q99873;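 active = inhibition above about 21% made by adding two undisclosed values, limit read from the data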
Target sequence (Q99873 whole entry, looked up): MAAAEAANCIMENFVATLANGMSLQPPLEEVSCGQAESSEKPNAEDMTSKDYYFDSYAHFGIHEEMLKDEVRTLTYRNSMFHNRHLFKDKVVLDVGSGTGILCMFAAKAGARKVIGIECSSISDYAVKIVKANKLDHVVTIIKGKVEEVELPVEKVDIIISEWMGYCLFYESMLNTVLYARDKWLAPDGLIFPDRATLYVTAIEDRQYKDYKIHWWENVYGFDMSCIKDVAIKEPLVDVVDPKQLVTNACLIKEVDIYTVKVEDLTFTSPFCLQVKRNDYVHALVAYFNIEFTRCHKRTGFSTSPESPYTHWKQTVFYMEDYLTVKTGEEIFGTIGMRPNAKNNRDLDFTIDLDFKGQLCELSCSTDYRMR
RBBP9 inhibitor – inhibitors of human serine hydrolase RBBP9. recombinant RBBP9, FP-Rh probe fluorescence polarization. inhibition, % at 7.94 µM. actives 0.2% (n = 220,000). AID 1515. O75884;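 active = inhibition above the campaign mean of all tested compounds plus 3 SD, cut at about 14% in these data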;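 also: plate controls were DMSO wells with RBBP9 for no effect and wells lacking RBBP9 protein for full effect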
Target sequence (O75884 whole entry, looked up): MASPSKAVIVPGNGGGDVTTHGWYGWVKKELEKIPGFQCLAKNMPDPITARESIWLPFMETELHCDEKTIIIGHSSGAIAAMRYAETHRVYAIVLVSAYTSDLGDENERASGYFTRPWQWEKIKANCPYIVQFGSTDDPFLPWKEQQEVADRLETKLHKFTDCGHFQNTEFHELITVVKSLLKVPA
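system = RBBP9 protein | input = RBBP9 at 2.5 µM in dispensed solution, before mixing | measured by = fluorescence polarization (mP), excitation 525 nm, emission 598 nm | incubation = enzyme-compound preincubation 30 min, then probe labeling 45 min, 25 °C | buffer or medium = Tris-NaCl-Pluronic buffer, pH 8.0 | compound = single dose 7.94 µM | also added = FP-Rh probe, 375 nM dispensing solution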
ABHD5 PLIN5 PPI – ABHD5-PLIN5 protein interaction inhibition | Q00G26+Q8WTS1 | Split G. princeps luciferase complementation, luminescence, 4 h | inhibition, % at 4 µM | actives 0.78% (n = 360,000) | AID 602281;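 active = inhibition above the mean inhibition across every tested compound plus 3 SD, cut at about 22% in these data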;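 also: 0% = DMSO only wells and the 100% control is not disclosed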
LEDGF integ inh – blocks HIV-1 LEDGF/p75-dependent DNA integration | actives 0.64% (n = 370,000) | inhibition, % at 3.7 µM | TR-FRET IN-LEDGF/p75 DNA integration, Eu/Cy5;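 active = inhibition above the screen-wide mean plus 3 SD, cut at about 13% in these data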;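 also: signal is the Cy5 over europium emission ratio at 671 and 618 nm; 0% = plate median of compound wells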
MBD2 DNA inh – inhibitors of human MBD2 binding to methylated oligonucleotide. Q9UBB5. TR-FRET. inhibition, % at 4.4 µM. actives 0.31% (n = 370,000); in the data active = inhibition above about 13%
UHRF1 MBD2 ctr – human UHRF1 methylated DNA binding inhibitors; Q96T88; UHRF1 binding to methylated oligo, TR-FRET; inhibition, % at 4.4 µM; actives 0.75% (n = 370,000); in the data active = inhibition above about 21%;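 also: UHRF1 SRA domain binding a hemimethylated CpG hairpin DNA probe; 0% = median of test compound wells and 100% = reference inhibitor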
The depositor's hits bear a star; · = not tested or not shown; ! = a repeat was not active. The list is not random: actives were taken first. Their share in the collection is about 3.1%.

SMILES | PRMT1 inh | RBBP9 inhibitor | ABHD5 PLIN5 PPI | LEDGF integ inh | MBD2 DNA inh | UHRF1 MBD2 ctr
C=CCN(CC#CC(=C)C)Cc1ccc(OC)cc1OC | 0.2 | · | · | -1.7 | -2.8 | 0.6
COc1ccc(N2CCN(C(=O)c3cc4c(s3)-c3ccccc3S(=O)(=O)C4)CC2)cc1 | -1.7 | -7.1 | -0.3 | 0.7 | 4.8 | 22.3*
C[C@@H]1CN([C@H](C)CO)C(=O)c2cc(C#CC3CCCCC3)cnc2O[C@H]1CN(C)Cc1cccnc1 | 0.9 | · | 13.4 | 2.8 | 9.4 | 23.3*
CCCn1nc([N+](=O)[O-])c(C(C#N)c2nc3ccccc3s2)c(Cl)c1=O (configuration not stated) | 28.1* | 5.8 | 11.5 | -0.5 | -1.2 | -3.3
COC(=O)C1=C(C)N(Cc2cccc(C(F)(F)F)c2)C(=NCC2CC2)NC1c1ccc(F)cc1 (configuration not stated) | -0.9 | · | · | -3.1 | -0.2 | 1.1
CC(C)N1CC2=C(OC(N)=C(C#N)C2c2cccnc2)/C(=C/c2cccnc2)C1 (configuration not stated) | 2.0 | -2.7 | 0.9 | -2.0 | 0.6 | 2.6
O=C(NCc1ccncc1)C1CCCN(S(=O)(=O)c2cc(Cl)ccc2Cl)C1 (configuration not stated) | 0.2 | · | -8.4 | 0.8 | 3.3 | -0.5
CCOc1ccc(C(=O)OC(C)C(=O)N2CCN(Cc3ccccc3)CC2)cc1 (configuration not stated) | -0.3 | · | -0.3 | -0.7 | -1.8 | -2.7
O=C(NCCc1ccccc1Cl)[C@@H]1CCCN1C(=O)[C@@H](NC(=O)N1CCOCC1)c1ccccc1 | 3.9 | · | · | -1.3 | -3.7 | 0.9
Cc1ccccc1C(=O)N[C@H](C(=O)N1CCC[C@H]1C(=O)NCc1ccccc1)c1ccccc1 | -2.1 | · | · | 0.6 | -4.4 | -0.5
COC(=O)[C@]12C[C@H](CC(=O)N3CCN(C(=O)c4ccco4)CC3)C(=O)N(Cc3ccco3)C1=C[C@H](C(C)C)O[C@@H]2C1CC1 | 2.6 | · | · | 2.7 | 6.1 | 3.8
C=C(C)CN=CC1(C)CCC(C)=CO1 (configuration not stated) | 3.9 | · | -2.0 | -2.7 | -0.2 | 36.5*
CC(C)c1cc(C(C)C)c(S(=O)(=O)N2CCC(C(=O)NCc3cccs3)CC2)c(C(C)C)c1 | 2.4 | · | · | -0.9 | 3.0 | -0.5
CCN1CCN(Cc2ccc(NC(=O)c3ccc(C)c(NC(=O)C(=O)c4c[nH]c5ccccc45)c3)cc2C(F)(F)F)CC1 | -1.1 | · | 29.7*! | 0.5 | 3.8 | 14.4
O=C(COC(=O)/C=C/C(=O)N1CCN(c2ccccc2)CC1)NCc1ccc(F)cc1 | -4.4 | -3.9 | 0.2 | -4.0 | -2.4 | 63.6*
CN1CCc2cc3c(c4c2[C@H]1[C@H](O)c1ccccc1-4)OCO3 | 49.2* | -3.3 | -6.8 | 8.9 | 66.2* | 35.0*
CN(Cc1ccncc1)C(=O)[C@@H]1CCCN1C(=O)[C@@H]1CCCN1 | 5.1 | · | 12.9 | -3.8 | 4.5 | 21.7*
O=C(CCSCCC(=O)NCc1ccco1)NCc1ccco1 | 24.1* | -4.2 | · | 0.8 | 4.6 | -1.0
O=C(Cn1cc(COc2ccc(C(=O)c3ccccc3)cc2)nn1)c1ccc(O)cc1 | 0.1 | · | 3.7 | -1.4 | 9.5 | 22.4*
CCCN1C(=O)c2n[nH]c(C(C)C)c2C1c1cccc(C(F)(F)F)c1 (configuration not stated) | -3.7 | · | · | 0.3 | -3.1 | -1.9
CCN(CCN1CCCC1)C(=O)c1cc(COc2ccccc2SC)on1 | 0.3 | · | 5.7 | 0.2 | -3.3 | 0.6
CCc1ccc(S(=O)(=O)/N=C2\C=C(NS(=O)(=O)c3ccccc3)C(=O)c3ccccc32)cc1 | 5.6 | · | -6.4 | 11.0 | -13.3 | -1.9
COc1ccc(OC)c2c1C(=O)c1ccccc1C2=O | 52.3* | -6.2 | · | 6.9 | -1.7 | -4.1
COC(=O)[C@]12C[C@H](CC(=O)NCCCN3CCCC3=O)C(=O)N(Cc3ccc(Cl)cc3Cl)C1=C[C@H](COCc1ccccc1)O[C@@H]2C | -1.8 | · | · | -4.9 | -0.2 | -0.4
COC(=O)C[C@H]1CC[C@@H]2[C@@H](COc3ccc(NC(=O)Nc4ccccc4OC)cc3C(=O)N2C)O1 | 4.2 | · | · | -1.5 | -3.8 | -3.1
SMILES | PRMT1 inh | RBBP9 inhibitor | ABHD5 PLIN5 PPI | LEDGF integ inh | MBD2 DNA inh | UHRF1 MBD2 ctr
O=C(NNc1cc(Br)c(O)c(Br)c1)c1ccccc1 | 22.9* | 7.6 | 21.3 | -1.8 | -1.1 | -2.9
N#Cc1c(SCC(=O)Nc2cccc(C(F)(F)F)c2)sc2c(O)cc(=O)[nH]c12 | 21.3* | · | 2.4 | -3.2 | 3.1 | 6.7
O=C(O)CCCn1c(O)c(C=C2N=c3ccccc3=N2)sc1=S | 16.6 | 7.0 | 0.3 | 1.5 | -8.3 | -6.7
CCOC(=O)C1=C(C(=O)OCC)C2N(Cc3ccc(Br)cc3)c3ccccc3[C@@]23C[C@@H](C(=O)OC)N(S(=O)(=O)c2cccs2)C3=N1 (some centres not stated) | 0.6 | · | · | -4.4 | 2.4 | 1.6
CCOC(=O)C1CCCN(Cc2cc(=O)oc3cc(C)c(C(C)C)cc23)C1 (configuration not stated) | -2.2 | -0.4 | 4.1 | 0.5 | -0.5 | 26.4*
COC(=O)CSc1nc(SC)nc2c1sc1nc(-c3ccco3)c3c(c12)CC(C)(C)OC3 | 4.0 | · | 5.6 | 2.8 | 2.3 | 23.9*
Cc1cc(C)nc(NC(=S)NC(=O)c2ccccc2F)n1 | -2.1 | · | 0.4 | -4.0 | 0.2 | 2.4
Cc1ccc(C)c(OCCn2nnc3ccccc32)c1 | -3.1 | · | -9.5 | 2.9 | 4.2 | -1.7
CCCCNC(=O)NS(=O)(=O)c1ccc(NC(=O)CSc2nnc(-c3cccs3)n2-c2ccc(OC)cc2)cc1 | 1.1 | · | · | 2.6 | -1.2 | 0.0
CC(c1ccc(NC(=O)OC(C)(C)C)cc1)c1cn(C)c2ccccc12 (configuration not stated) | -4.4 | · | · | -1.6 | -8.2 | 1.0
COC(=O)[C@]12C[C@H](CC(=O)NCc3cccs3)C(=O)N(CCC3=CCCCC3)C1=C[C@H](C1CCCC1)O[C@@H]2C | 0.2 | · | · | 4.0 | 1.9 | 0.4
O=c1[nH]c2ccccc2c(O)c1-[n+]1ccccc1 | 5.4 | -5.8 | -7.8 | 1.9 | -5.7 | -3.7
C=Cc1ncc(OC)c2c1[nH]c1ccccc12 | · | · | 23.6* | · | · | ·
Cc1cc(C)c2cc(C)c(SCC(=O)NCc3ccco3)nc2c1 | 1.8 | -10.4 | 6.7 | -1.2 | -1.3 | 3.1
C#CCOCCOCCOCCNc1nc(N2CCN(C(=O)CCCCCCCCCCNC(=O)Cn3cc(CCCCCN)nn3)CC2)nc(N2CCN(C(=O)CCCCCCCCCCNC(=O)[C@H]([C@@H](C)CC)n3cc(CCCCCN)nn3)CC2)n1 | · | · | 33.7* | · | · | ·
CC1CCC(NC(=O)c2nn(C)c3c2CSc2ccccc2-3)CC1 (configuration not stated) | 22.3* | · | -3.4 | -2.9 | 6.8 | 5.8
O=C1C=CC(=O)C(C2=C3C(=O)N(CCc4ccccc4)CC(=O)N3CCC2)=C1 | 88.2* | 6.1 | · | 6.3 | -3.7 | -4.3
Cc1ccc(/C=C/C(=O)NCCc2c[nH]c3ccccc23)o1 | 5.0 | -1.6 | 1.9 | -2.1 | -3.4 | 1.1
CCc1nnc(NC(=O)CN2CCN(C(=O)c3ccccc3)CC2)s1 | -2.0 | -2.5 | -0.3 | 0.0 | 11.8 | 24.3*
COc1cc(OC)cc(-c2c(-c3cccs3)c3cc(Br)ccc3n2C)c1 | 24.8* | · | -3.4 | 6.8 | -6.7 | 2.6

Assay outcomes deposited in PubChem BioAssay by The Scripps Research Institute Molecular Screening Center.
